Bioassay records as filed in PubChem.
Hits are enriched below; roughly 5.8% of the tested compounds scored in any of these assays.
KDM4C inh: inhibitors of GASC-1 (KDM4C) histone demethylase, primary screen, biochemical, single concentration HTS. GST-KDM4C 2-372, H3K9me3 peptide, LANCE TR-FRET. Lysine-specific demethylase 4C (Homo sapiens), Q9H3R0. inhibition, % at 12.5 µM. AID 720574, 2013. 0.15% of 96,000 active;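 active = mean replicate inhibition above about 25%, with at least 55% of replicates also reaching it, limit read from the data, passing the limit was not always enough; inconclusive = only one of those two conditions met; inactive = neither condition met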
Target sequence (Q9H3R0 2-372 limits assumed): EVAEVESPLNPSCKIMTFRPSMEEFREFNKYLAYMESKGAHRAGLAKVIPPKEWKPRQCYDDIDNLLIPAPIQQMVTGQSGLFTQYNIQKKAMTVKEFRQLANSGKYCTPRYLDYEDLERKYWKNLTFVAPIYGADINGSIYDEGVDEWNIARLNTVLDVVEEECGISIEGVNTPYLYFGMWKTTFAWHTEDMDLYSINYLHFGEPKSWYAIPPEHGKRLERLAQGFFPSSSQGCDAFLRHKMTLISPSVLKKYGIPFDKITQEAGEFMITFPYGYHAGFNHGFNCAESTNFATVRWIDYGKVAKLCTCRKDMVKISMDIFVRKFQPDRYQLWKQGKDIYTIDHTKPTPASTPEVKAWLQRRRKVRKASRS
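System: N-terminal GST-fused human GASC-1 (KDM4C) fragment, residues 2-372 / Amount: 10 nM GST-KDM4C in enzyme reaction / Also added: H3K9me3 peptide with Fe(II)/2OG / Times: 30 min demethylation and 1 h detection at room temperature / Signal: LANCE TR-FRET / Read-out basis: Fall in 671/618 emission ratio as inhibition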
IDH1 mut inh: inhibitors of IDH1 R132H reductase, primary screen, biochemical, plate reader, single point | 0.18% of 70,000 active | AID 624101, 2012 | diaphorase/resazurin fluorescence, 60 min | inhibition, % at 10 µM; in the data active = inhibition above about 34%; inconclusive = no clear call, values can overlap the other calls; inactive = below about 11%
Target sequence (O75874 whole entry R132H): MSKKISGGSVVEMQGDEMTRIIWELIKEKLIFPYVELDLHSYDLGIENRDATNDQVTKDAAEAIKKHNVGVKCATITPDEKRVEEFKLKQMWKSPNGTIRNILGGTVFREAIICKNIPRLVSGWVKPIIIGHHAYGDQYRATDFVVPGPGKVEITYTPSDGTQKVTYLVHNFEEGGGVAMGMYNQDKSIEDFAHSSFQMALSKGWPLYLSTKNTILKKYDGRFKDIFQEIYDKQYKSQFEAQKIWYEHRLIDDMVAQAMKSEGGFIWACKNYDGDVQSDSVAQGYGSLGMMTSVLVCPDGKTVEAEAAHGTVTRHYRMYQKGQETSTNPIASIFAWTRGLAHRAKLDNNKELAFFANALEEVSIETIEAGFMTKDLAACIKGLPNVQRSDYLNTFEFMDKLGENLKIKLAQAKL
T cruzi growth-1: T. cruzi intracellular proliferation inhibitors, primary screen, cell-based, beta-gal Tulahuen parasites, NIH3T3 host, luminescence | T. cruzi beta-gal in NIH3T3, GalScreen luminescence, 90 h | inhibition, % at 8.34 µM | 5.9% of 77,000 active | AID 624255, 2012;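 active = mean inhibition above about 93%, with at least 55% of replicates each passing it, limit read from the data, passing the limit was not always enough; inconclusive = only one of those two conditions holds; inactive = neither condition holds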
Pf Dd2 growth: P. falciparum Dd2 growth inhibitors, primary screen, SYBR Green fluorescence, single dose replicates. 72 h; hits give low values. activity change, % at 10 µM. 2.3% of 94,000 active; in the data active = activity change below about -80%; inconclusive = no clear call, values can overlap the other calls
T cruzi growth-2: T. cruzi intracellular proliferation inhibitors, confirmation, cell-based, NIH3T3 host, beta-gal parasite, luminescence, cherry-pick; shares compounds with T cruzi growth-1; T. cruzi beta-gal in NIH3T3, GalScreen luminescence, 90 h; inhibition, % at 8.35 µM; 72% of 5,600 active;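 active = mean replicate inhibition above about 95% and at least 55% of replicates individually reaching it, limit read from the data; inconclusive = only one of the two criteria is met; inactive = neither criterion is met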
T cruzi growth-3: inhibitors of intracellular T. cruzi replication, confirmation, NIH3T3 host cells, beta-gal parasites, cherry-pick, set 2; AID 651740, 2012; inhibition, % at 2.09 µM; 21% of 5,600 active; T. cruzi beta-gal in NIH3T3, GalScreen luminescence, 90 h; shares compounds with T cruzi growth-1;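 active = mean inhibition above about 95%, with at least 55% of replicates also reaching it, limit read from the data; inconclusive = meets just one of the two conditions; inactive = meets neither condition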
3T3 cytotox: cytotoxicity in mouse NIH/3T3 fibroblasts, confirmation, cytotoxicity control for T. cruzi proliferation inhibitor project, cell-based, cherry-pick, single point | shares compounds with T cruzi growth-1 | NIH/3T3 viability, CellTiter-Glo ATP luminescence, 90 h | cytotoxicity (signal decrease), % at 8.35 µM | 14% of 5,600 active;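 active = mean signal decrease across replicates above about 35% based on untreated-well scatter, with enough replicates individually passing, limit read from the data; inconclusive = no rule stated though some were filed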
3T3 cytotox 2: NIH/3T3 fibroblast cytotoxicity, confirmation, cytotoxicity control, cell-based, cherry-pick, single point, set 2; 56% of 5,600 active; NIH/3T3 viability, CellTiter-Glo ATP luminescence, 90 h; shares compounds with T cruzi growth-1; inhibition, % at 24.9 µM;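 active = mean loss of cell viability signal at or above a set limit, and enough replicates individually reaching it; inconclusive = meets only the mean limit or only the replicate share; inactive = meets neither condition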
Large screens that a line does not name were inactive (follow-up assays come after a bar, where shown); ! = not confirmed by another sample.

O=C(COc1ccccc1CO)Nc1ccccc1	none (no result: KDM4C inh, T cruzi growth-1, Pf Dd2 growth)
O=C(O)c1cc(NS(=O)(=O)c2cccc3cccnc23)ccc1O	none (no result: KDM4C inh, T cruzi growth-1, Pf Dd2 growth)
C[C@@H]1CN([C@@H](C)CO)C(=O)c2cc(NC(=O)c3ccccc3)ccc2O[C@@H](C)CCCCO[C@@H]1CN(C)S(=O)(=O)c1ccccc1	none (no result: IDH1 mut inh)
C[C@H]1CN([C@@H](C)CO)S(=O)(=O)c2ccc(C#CC3CCCC3)cc2O[C@H]1CN(C)CC1CC1	T cruzi growth-1 inconclusive | T cruzi growth-2 inactive | T cruzi growth-3 inactive | 3T3 cytotox 48 | 3T3 cytotox 2 104
COc1cccc(S(=O)(=O)N2CCCCN3[C@@H](CO)[C@@H](c4ccc(C#CC5CC5)cc4)[C@@H]3C2)c1	none (no result: IDH1 mut inh)
CNC[C@@H]1Oc2ncc(C#CCC3CCCC3)cc2C(=O)N([C@H](C)CO)C[C@H]1C	T cruzi growth-1 inconclusive | T cruzi growth-2 109 | T cruzi growth-3 inconclusive | 3T3 cytotox inactive | 3T3 cytotox 2 106
CC(C)CC#Cc1cnc2c(c1)C(=O)N([C@@H](C)CO)C[C@@H](C)[C@H](CN(C)C(=O)C1CCCCC1)O2	T cruzi growth-1 inconclusive | T cruzi growth-2 inconclusive | T cruzi growth-3 inactive | 3T3 cytotox inactive | 3T3 cytotox 2 81
O=C(C[C@H]1CC[C@@H]2[C@H](COC[C@@H](O)CN2C(=O)Nc2ccc(Cl)c(Cl)c2)O1)NCc1ccncc1	T cruzi growth-1 110.6 (no result: IDH1 mut inh) | T cruzi growth-2 inactive | T cruzi growth-3 inactive | 3T3 cytotox inactive | 3T3 cytotox 2 inactive
CC(C)CC#Cc1ccc2c(c1)O[C@@H](CN(C)CC1CCCC1)[C@H](C)CN([C@@H](C)CO)S2(=O)=O	none (no result: IDH1 mut inh, T cruzi growth-1)
CC(C)(O)C#Cc1ccc([C@H]2[C@@H](CO)N3CCCCN(C(=O)c4cccc(F)c4)C[C@@H]23)cc1	T cruzi growth-1 103 (no result: IDH1 mut inh) | T cruzi growth-2 105 | T cruzi growth-3 inactive | 3T3 cytotox inactive | 3T3 cytotox 2 inactive
O=S(=O)(c1ccc(F)cc1)N1CCCCN2[C@@H](CO)[C@H](c3ccc(C#CC4CC4)cc3)[C@@H]2C1	T cruzi growth-1 inconclusive (no result: IDH1 mut inh) | T cruzi growth-2 108.8 | T cruzi growth-3 inactive | 3T3 cytotox 44.1 | 3T3 cytotox 2 102.6
Cc1nnc(NCc2ccco2)[nH]c1=O	none (no result: KDM4C inh, T cruzi growth-1, Pf Dd2 growth)
Cc1nn(Cc2c(Cl)cccc2Cl)c(C)c1NC(=O)c1noc2c1CC(C(C)(C)C)CC2 (configuration not stated)	none (no result: KDM4C inh, T cruzi growth-1, Pf Dd2 growth)
CC(=O)N1CCCCN2[C@H](C1)[C@H](c1ccc(-c3ccc(F)cc3)cc1)[C@@H]2CO	none (no result: IDH1 mut inh)
CN(C)C(=O)c1cccc(-c2ccc([C@@H]3[C@@H](CO)N4CCCCN(C(=O)C5CCC5)C[C@H]34)cc2)c1	none (no result: IDH1 mut inh)
OC[C@@H]1[C@@H](c2ccc(-c3ccccc3)cc2)[C@H]2CN(CCC(F)(F)F)CCCCN12	none (no result: IDH1 mut inh)
Cc1nc(SCC(=O)Nc2ccccc2[N+](=O)[O-])c2c(C)c(C)sc2n1	none (no result: KDM4C inh, T cruzi growth-1, Pf Dd2 growth)
COc1ccc(NC(=O)Nc2ccc3c(c2)C(=O)N([C@H](C)CO)C[C@H](C)[C@H](CN(C)Cc2ccccc2)OCCCC[C@H](C)O3)cc1	none (no result: IDH1 mut inh)
CC1OC(OC2C(O[C@H]3OC[C@](O)(CO)[C@H]3O)COC(O[C@@H]3[C@@H](O)[C@@H](O)[C@H](OC4C(OC(=O)[C@]56CCC(C)(C)CC5C5=CCC7[C@@]8(C)C[C@H](O)[C@H](OC9OC(CO)C(O)C(O)C9O)[C@@](C)(CO)C8[C@H](O)C[C@@]7(C)[C@]5(C)CC6)OCC(O)C4O)O[C@H]3C)C2O)C(O)C(O)C1O (some centres not stated)	none (no result: KDM4C inh, T cruzi growth-1, Pf Dd2 growth)
C[C@@H]1CCCCO[C@H](CN(C)C(=O)Nc2ccccc2)[C@H](C)CN([C@@H](C)CO)C(=O)c2cc(NS(=O)(=O)c3ccc(Cl)cc3)ccc2O1	T cruzi growth-1 inconclusive | T cruzi growth-2 101 | T cruzi growth-3 inactive | 3T3 cytotox inactive | 3T3 cytotox 2 inactive
C/C=C/c1ccc2c(c1)O[C@@H](CN(C)Cc1ccccc1)[C@@H](C)CN([C@H](C)CO)S2(=O)=O	none
O=C(Nc1cccc(Cl)c1)N[C@@H]1CC[C@@H](CCn2cc(Cc3ccccc3)nn2)O[C@@H]1CO	T cruzi growth-1 inconclusive | T cruzi growth-2 97.6 | T cruzi growth-3 inactive | 3T3 cytotox inactive | 3T3 cytotox 2 32.9
CCN1[C@@H]2c3ccc(C4=CCCCC4)c(=O)n3C[C@@H]2[C@@H](CO)[C@@H]1C(=O)OC	T cruzi growth-1 97 (no result: IDH1 mut inh) | T cruzi growth-2 inactive | T cruzi growth-3 inactive | 3T3 cytotox inactive | 3T3 cytotox 2 inactive
CC(=O)N1CCCCN2[C@@H](CO)[C@@H](c3ccc(-c4ccc(C)cc4)cc3)[C@@H]2C1	T cruzi growth-1 106 (no result: IDH1 mut inh) | T cruzi growth-2 inactive | T cruzi growth-3 inactive | 3T3 cytotox 36 | 3T3 cytotox 2 66
COc1ccc2c3c([nH]c2c1)[C@H](CO)NCC31CCN(S(=O)(=O)c2ccccc2)CC1	none (no result: IDH1 mut inh, T cruzi growth-1)
COc1ccc(NC(=O)N(C)C[C@@H]2OCCCC[C@@H](C)Oc3ccc(NC(=O)Nc4ccc(C(F)(F)F)cc4)cc3C(=O)N([C@H](C)CO)C[C@@H]2C)cc1	none
CN(C)C(=O)c1ccc(-c2ccc([C@H]3[C@@H](CO)N4CCCCN(CCC(F)(F)F)C[C@H]34)cc2)cc1	T cruzi growth-1 101 (no result: IDH1 mut inh) | T cruzi growth-2 100 | T cruzi growth-3 inactive | 3T3 cytotox inactive | 3T3 cytotox 2 inactive
CNC[C@H]1OCCCC[C@H](C)Oc2ccc(NC(=O)CCCN(C)C)cc2C(=O)N([C@H](C)CO)C[C@@H]1C	T cruzi growth-1 100! | T cruzi growth-2 inactive | T cruzi growth-3 inactive | 3T3 cytotox inactive | 3T3 cytotox 2 inactive
COc1ccc(OC)c(NC(=O)c2ccc(Cl)c(S(=O)(=O)Nc3ccc(C)cc3C)c2)c1	none (no result: KDM4C inh, T cruzi growth-1, Pf Dd2 growth)
Cc1cc(Cl)ccc1OCC(=O)Nc1cccc(NC(=O)c2ccccc2C)c1	none (no result: KDM4C inh, T cruzi growth-1, Pf Dd2 growth)
